Active and inactive are the calls of the source. The rule behind the calls is not given here.
Key:
Type in all cases: functional
[1] = Antioxidant activity assessed as reduction in copper-mediated ascorbic acid oxidation preincubated for 10 mins measured for every 2 mins upto 2 hrs by UV spectrophotometry
How it was run: (§1)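 Test compound suspension combined with Chelex-treated water containing 2 µM Cu+. Plate pre-incubated 10 min at 37 °C, then ascorbate added (from a 2 mM stock, pH 7) to a starting 200 µM. A265 read every 2 min for 2 h at 37 °C to obtain the initial depletion rate. Ethanol vehicle served as baseline and DTPA as chelator control. Triplicate.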

[2] = test system: Radical scavenging activity; experiment: Antioxidant activity assessed as DPPH free radical scavenging activity
[3] = Antioxidant activity assessed as ferric ion reducing power by FRAP method
How it was run: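 FRAP assay adapted for lipophilic antioxidants: Fe3+–TPTZ complex reduction in 300 mM acetate buffer, pH 3.6, at a 1:500 molar ratio of test compound to ferric ions. Data are mean ± SD of three series run in triplicate, with Student–Newman–Keuls post-hoc ANOVA (p<0.05).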

[4] = Antioxidant activity assessed as reduction in copper-mediated ascorbic acid oxidation at 100 uM preincubated for 10 mins measured for every 2 mins upto 2 hrs by UV spectrophotometrya; design: scale not given: the % may be the effect or the level left; how it was run: as §1
[5] = Antioxidant activity assessed as ABTS+ free radical scavenging activity by TEAC assay
How it was run: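 TEAC assay measures reduction of the ABTS radical cation, with results expressed as Trolox equivalents. Data are mean ± SD of three series run in triplicate, with Student–Newman–Keuls post-hoc ANOVA (p<0.05).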

[6] = Antioxidant activity assessed as nitration product at 1:1 compound to phenol concentration
How it was run: (§2)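 FeCl3 used as oxidant at 10:1 and 100:1 molar ratios to test compound, with phenolic substrate at 1:1 to compound (FeCl3/compound/phenolic 10:1:1 or 100:1:1), in 50:50 v/v H2O/EtOH. Percent conversion to nitration product determined. Means of triplicate experiments.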

[7] = Antioxidant activity assessed as nitration product at 1:1 compound to salicylic acid concentration; how it was run: as §2
[8] = Antioxidant activity assessed as nitration product using HOC6H3(Me)2-(2,6) as substrate at FeCl3 to compound to phenol concentration 10:1:1; how it was run: as §2
[9] = Antioxidant activity assessed as nitration product using PhOH as substrate at FeCl3 to compound to phenol concentration 100:1:1; how it was run: as §2
[10] = Antioxidant activity assessed as nitration product using PhOMe as substrate at FeCl3 to compound to phenol concentration 100:1:1; how it was run: as §2
[11] = Antioxidant activity assessed as nitration product using MeOC6H3(Me)2-(2,6) as substrate at FeCl3 to compound to phenol concentration 10:1:1; how it was run: as §2
[12] = Antioxidant activity assessed as nitration product using HOC6H3(Me)2-(2,6) as substrate at FeCl3 to compound to phenol concentration 100:1:1; how it was run: as §2
[13] = Antioxidant activity assessed as nitration product using HOC6H3(t-Bu)2-(2,6) as substrate at FeCl3 to compound to phenol concentration 10:1:1; how it was run: as §2
[14] = Antioxidant activity assessed as nitration product using HOC6H3(t-Bu)2-(2,6) as substrate at FeCl3 to compound to phenol concentration 100:1:1; how it was run: as §2
[15] = Antioxidant activity assessed as nitration product using PhOMe as substrate at FeCl3 to compound to phenol concentration 10:1:1; how it was run: as §2
[16] = Antioxidant activity assessed as nitration product using PhOH as substrate at FeCl3 to compound to phenol concentration 10:1:1; how it was run: as §2
[17] = Antioxidant activity assessed as nitration product using MeOC6H3(Me)2-(2,6) as substrate at FeCl3 to compound to phenol concentration 100:1:1; how it was run: as §2
[18] = Antioxidant activity assessed as formation of DPPH breakdown product at 0.5 mM incubated for 20 mins by HPLC
How it was run: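 Aerobic DPPH (0.5 mM) mixed with test compound (0.5 mM) and incubated 20 min at room temperature. Reaction products analysed by HPLC, taking the peak area of the product eluting at 4 min. Mean ± SD of five experiments.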

[19] = test system: Radical scavenging activity; experiment: Antioxidant activity assessed as rate constant for DPPH free radical scavenging activity by stopped flow spectroscopy
How it was run: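 Stopped-flow rapid mixing with diode-array photometer detection. Antioxidant stocks (ca. 2 mM) and DPPH (200 µM) prepared in ethanol; DPPH (200 µM) in acetonitrile also used. Starting antioxidant concentration after mixing is half the stock. Second-order rate constant derived from the kinetics.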

Row | SMILES | Activity [2] | Activity [3] | Activity [5] | further results
1 | Cc1cc(N)cc2c1O[C@](C)(CCC[C@H](C)CCC[C@H](C)CCCC(C)C)CC2 | Active | Active | Active | Activity [1]: Dose-dependent effect; Activity [4]: 44.7%
2 | CC(C)=CCC/C(C)=C/CC/C(C)=C/CC[C@]1(C)CCc2cc(O)cc(C)c2O1 | Active | Active | Active | –
3 | Cc1c(N)cc2c(c1C)O[C@](C)(CCC[C@H](C)CCC[C@H](C)CCCC(C)C)CC2 | Active | Active | Active | Activity [1]: Dose-dependent effect; Activity [4]: 35%
4 | Cc1cc(O)cc2c1O[C@](C)(CCC[C@H](C)CCC[C@H](C)CCCC(C)C)CC2 | Active | Active | Active | –
5 | Cc1cc(O)cc2c1OC(C)(CCC(=O)O)CC2 (racemic) | Active | Active | Active | –
6 | Cc1c(O)cc2c(c1C)O[C@](C)(CCC[C@H](C)CCC[C@H](C)CCCC(C)C)CC2 | Active | Active | Active | Activity [6]: 13%
7 | Cc1c(C)c2c(c(C)c1N)CC[C@@](C)(CCC[C@H](C)CCC[C@H](C)CCCC(C)C)O2 | Active | Active | Active | Activity [7]: 8%; Activity [8]: 4%; Activity [9]: 26%; Activity [1]: Dose-dependent effect; Activity [10]: 2%; Activity [11]: 0%; Activity [12]: 9%; Activity [13]: 0.2%; Activity [14]: 0.4%; Activity [15]: 0%; Activity [16]: 12%; Activity [4]: 19.5%; Activity [17]: inactive; Activity [18]: Active; Activity [19]: 4290 L/mol/s
8 | Cc1c(O)cc2c(c1C)OC(C)(C)CC2 | – | – | – | Activity [6]: 3%
9 | CC(C)=CCC/C(C)=C/CC/C(C)=C/CC[C@]1(C)CCc2cc(O)c(C)c(C)c2O1 | Active | Active | Active | –
10 | CC(C)=CCC/C(C)=C/CC/C(C)=C/CC[C@]1(C)CCc2cc(N)c(C)c(C)c2O1 | Active | Active | Active | –
11 | Cc1c(C)c2c(c(C)c1O)CCC(C)(CCC(=O)O)O2 (racemic) | Active | Active | Active | –
12 | Cc1c(O)cc2c(c1C)OC(C)(CCC(=O)O)CC2 (racemic) | Active | Active | Active | –
13 | CC(C)=CCC/C(C)=C/CC/C(C)=C/CC[C@]1(C)CCc2c(C)c(N)c(C)c(C)c2O1 | Active | Active | Active | –
14 | Cc1c(C)c2c(c(C)c1O)CC[C@@](C)(CCCC(C)CCCC(C)CCCC(C)C(=O)O)O2 (mixture of isomers) | Active | Active | Active | –
15 | Cc1c(C)c2c(c(C)c1O)CC[C@@](C)(CCC[C@H](C)CCC[C@H](C)CCCC(C)C)O2 | Active | Active | Active | Activity [18]: inactive; Activity [19]: 280 L/mol/s
16 | CC(C)=CCC/C(C)=C/CC/C(C)=C/CC[C@]1(C)CCc2c(C)c(O)c(C)c(C)c2O1 | Active | Active | Active | –
17 | CC(C)=CCC/C(C)=C/CC/C(C)=C/CC[C@]1(C)CCc2cc(N)cc(C)c2O1 | Active | Active | Active | –
